Only some compounds are listed: those with a hit (about 1% of all), similar ones and a draw of the others.
L929 necroptosis = L929 zVAD cell death inhibition; viability rescue, % at 10 µM; 220,000 compounds, 0.38% hits; L929 zVAD necroptosis rescue, ATP luminescence, 24 h; with zVAD 60 µM;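 active means activation, scaled between plate controls, above about 75%, limit read from the data; inactive means activation under that limit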
Rad51 HR inh = blocks human Rad51 in homologous recombination. AID 1385. hRad51 DNA strand exchange, fluorescence dequenching. Q06609. 200,000 compounds, 0.085% hits. inhibition, % at 10 µM;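 active means inhibition above 40% at the single screening dose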
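material = hRad51 filaments on single-stranded DNA | timing = filaments 15 min 37 °C, then compound 30 min | signal = FRET fluorescence dequenching, excitation 485 nm, emission 520 nm | benchmarks = control wells and blank wells on each plate | evaluation = percent inhibition relative to plate controls and blanks | compound = 10 µM final, single point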
HMGR II inh = inhibitors of class II HMG-CoA reductase from Enterococcus faecalis | purified E. faecalis HMGR, NADPH absorbance 340 nm kinetic | inhibition, % at 10 µM | 190,000 compounds, 0.41% hits | AID 1066;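 active means inhibition above a set limit, the median over all tested compounds plus 3 SD, cut at about 9.5% in these data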;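 further: enzyme runs in reverse so mevalonate oxidation gives rising NADPH absorbance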
PERK inhibitor = blocks human PERK kinase. CHO PERK-DD fusion, SEAP luminescence translation reporter. Q9NZJ5. inhibition, % at 5.6 µM. 220,000 compounds, 0.17% hits;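 active means inhibition above the mean inhibition of all tested compounds plus 3 SD, set separately per screening campaign, cut at about 2.9% in these data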;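 further: PERK kinase domain activated by AP20187 dimerizer at 100 nM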
TNF necrop inh = TNF-alpha cell death inhibition in Jurkat FADD-/- cells; Jurkat FADD-/- TNF necroptosis rescue, ATP luminescence, 24 h; 0 = TNF only, 100 = no-TNF cells; 220,000 compounds, 0.068% hits; activation (protection from cell death), % at 10 µM;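 active means activation, meaning protection from cell death, of at least 50% relative to plate controls; inactive means activation below 50%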;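 further: necroptosis triggered by 40 ng/mL TNF-alpha added together with compound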
Numbers stand for hits; 0 = inactive; - = no result shown.

SMILES	L929 necroptosis	Rad51 HR inh	HMGR II inh	PERK inhibitor	TNF necrop inh
COc1ccc2nc(NC(=O)CSc3nnc(N)s3)sc2c1	0	0	0	0	0
O=c1cc(-c2ccc(O)c(-c3c(O)cc(O)c4c(=O)cc(-c5ccc(O)cc5)oc34)c2)oc2cc(O)cc(O)c12	0	0	0	0	0
COc1ccc(-c2oc3ncnc(NCCN4CCOCC4)c3c2-c2ccc(OC)cc2)cc1	0	0	0	0	0
O=C(Nc1ccc(C(=O)N2CCOCC2)cc1)c1cccc([N+](=O)[O-])c1	0	-	0	0	0
COc1ccccc1C1=NNC(=NCc2ccccc2)SC1	0	0	0	0	0
CCOC(=O)c1c(CN(CC)CC)oc2ccc(OC)cc12	0	0	12	0	0
Cc1ccc(C2SCCN2C(=O)c2ccc([N+](=O)[O-])cc2)cc1 (centres undefined)	0	0	0	0	51
O=C(NCc1cccc(C(F)(F)F)c1)C1CC2Cn3c(nc4ccccc43)C2N1Cc1ccccc1 (centres undefined)	-	0	-	-	-
CC(C)c1ccccc1NC(=S)N1CCN(Cc2ccc3c(c2)OCO3)CC1	0	48	0	0	0
O=C(OCC(=O)N1CCN(C(=O)c2ccco2)CC1)c1cc(-c2ccccc2)nc2ccccc12	0	0	0	0	0
CCOC(=O)c1c(CN(CC)CC)oc2cc(Br)c(O)cc12	0	0	0	0	0
Fc1ccc(C2=NNC(=NCc3ccccc3)SC2)cc1F	0	0	0	0	51
Cc1ccc(/C=C/C(=O)N2CCCC(C(N)=O)C2)o1 (centres undefined)	0	0	-	0	0
CC(=O)CSc1nc2cc3c(cc2cc1C#N)OCCO3	0	0	11	0	0
O=C(OCC(=O)N1CCN(C(=O)c2ccco2)CC1)c1cn(-c2ccccc2)nc1-c1ccccc1	79	0	0	0	0
Cc1nc([N+](=O)[O-])c(Br)n1CC(=O)c1cccc([N+](=O)[O-])c1	0	0	16	0	0
Cc1cc(C)cc(OCC(=O)OCC(=O)N2CC(=O)Nc3ccccc32)c1	0	0	0	0	0
Clc1ccc(C2=NNC(=NCc3ccccc3)SC2)cc1	0	0	0	0	56
COc1ccc(C(C)(C)C)cc1NC(=O)c1cc(S(=O)(=O)N(C)C)ccc1N1CCCC1	0	0	0	0	0
Cc1ccc(C(=O)N/N=C/C=C/c2ccccc2)o1	0	0	11	0	0
Cc1cc(C)nc(N/N=C2/CCCC/C2=C\c2ccccc2)n1	0	0	14	0	0
Cc1ccc(OCCN2C(=O)C(=O)c3cccc(C)c32)cc1	0	0	0	0	0
CCOC(=O)N/N=C(\CCC(=O)O)c1cccs1	0	-	-	3.0	0
CC(=O)Nn1c(-c2ccccc2)cc2ccccc21	0	85	0	0	0
O=C(COc1cccc(NC(=O)c2cccs2)c1)c1ccc(F)cc1	0	0	0	0	0
SMILES	L929 necroptosis	Rad51 HR inh	HMGR II inh	PERK inhibitor	TNF necrop inh
CCOc1ccc(C2C(C#N)=C(N)Oc3cc(C)oc(=O)c32)cc1 (centres undefined)	0	0	16	0	0
S=C(Nc1ccc(Cl)cc1Cl)NC1CCN(Cc2ccccc2)CC1	0	0	0	0	0
O=C(Nc1nc(-c2ccccc2)cs1)NC1CCCCC1	0	0	11	0	0
COc1ccc(NC(=O)C(OC)c2ccccc2)cc1Cl (centres undefined)	0	0	0	0	50
COc1ccc(CCn2c(=O)[nH]c3cc(C(=O)NCCc4ccccc4)ccc3c2=O)cc1OC	0	0	0	3.0	0
O=C(OC(C(=O)Nc1ccc([N+](=O)[O-])cc1Br)c1ccccc1)c1ccccc1 (centres undefined)	0	-	0	0	76
O=S(=O)(Nc1ncccn1)c1ccc(NC(=S)Nc2cccc(Cl)c2)cc1	0	0	-	0	0
COC(=O)/C=C/c1cc(F)ccc1S(=O)(=O)NC(C)(C)C	-	0	-	-	-
CCC(C)NC(=O)c1cn(CC)c2ccc(S(=O)(=O)N(C)C)cc2c1=O (centres undefined)	0	0	0	0	0
O=C(Nc1ccc(-n2cnnn2)cc1)C1CCC1	0	0	0	0	0
O=C(CN1CCCc2ccccc21)NCCc1ccc(F)cc1	0	0	0	0	0
O=C(/C=C/c1ccccc1)C1=C(O)C(=O)N(CCO)C1c1ccc2c(c1)OCO2 (centres undefined)	0	0	0	0	0
COc1ccc(N2C(=O)CC(N3CCN(S(=O)(=O)c4ccc(Cl)cc4)CC3)C2=O)cc1 (centres undefined)	0	0	9.6	0	0
CCOC(=O)C1CCN(CC(=O)Nc2c(C(=O)OC)n(C)c3cccc(C)c23)CC1	0	69	0	0	0
CCOc1cc(NC(=O)c2ccccn2)c(OCC)cc1NC(=O)c1ccc(C)cc1	0	0	13	0	0
COc1cccc(-c2noc(-c3ccoc3C)n2)c1	0	-	0	3.1	0
O=C(NNc1c(Cl)cccc1Cl)C1CCC1	0	0	-	0	75
COc1ccc2nc(NC(=O)Cc3ccc(OC)c(S(=O)(=O)N4CCOCC4)c3)sc2c1	92	0	0	0	0
Cn1cc(Br)c(-c2cccc(NC(=O)CCC(=O)O)c2)n1	0	0	-	0	0
CCC(=O)NCCc1cc2ccc(C)cc2[nH]c1=O	0	0	0	3.3	0
CN(C[C@H](Cc1ccccc1)N(C[C@@H](Cc1cccc2ccccc12)N(CCc1ccccc1)N=O)N=O)N=O	0	0	0	0	0
CC1CCCCC1NC(=S)Nc1ccc(Cl)cc1Cl (centres undefined)	0	41	0	0	0
N#C/C(=C(/O)COC(=O)c1ccc(Cl)c(S(=O)(=O)N2CCOCC2)c1)c1nc2ccccc2[nH]1	0	0	0	0	0
COc1cc(/C=N/NC(=O)COc2ccc(-n3cnnn3)cc2)ccc1OCC(N)=O	0	0	-	0	0
O=C(c1ccc([N+](=O)[O-])cc1)N1CCSC1c1ccc(Br)cc1 (centres undefined)	0	0	0	0	0
SMILES	L929 necroptosis	Rad51 HR inh	HMGR II inh	PERK inhibitor	TNF necrop inh
Nc1ccccc1Oc1ncc(C(F)(F)F)cc1Cl	0	0	0	2.9	0
c1ccc(CNc2ncnc3scc(-c4cccs4)c23)nc1	0	0	0	0	0
CN(C[C@@H](Cc1cccc2ccccc12)N(C[C@H](Cc1ccccc1)N(CCc1ccccc1)N=O)N=O)N=O	0	0	12	0	0
CC1CN(S(=O)(=O)c2ccc(C(=O)Nc3ccc(S(=O)(=O)Nc4nccs4)cc3)cc2)CC(C)O1 (centres undefined)	0	-	0	0	0
CCCCCC(=O)Nc1cccc2ccccc12	0	43	0	0	0
O=C(CSc1ncn(-c2ccccc2)n1)Nc1nncs1	0	0	0	0	0
O=C(C1=C[C@@H](c2coc3ccccc3c2=O)C[C@@H](OCCCCO)O1)N1CCN(Cc2ccc3c(c2)OCO3)CC1	0	0	0	0	0
O=C(c1ccc2ccccc2n1)N1CCN(c2ccccc2O)CC1	0	87	0	0	0
O=C(COc1ncnc2ccccc12)Nc1ccc(S(=O)(=O)N2CCOCC2)cc1	0	0	-	0	0
Nc1nc(-c2ccc(Cl)cc2Cl)cn1N	0	0	0	3.1	0
COC(C(=O)Nc1ccc(F)cc1)c1ccccc1 (centres undefined)	-	0	0	0	98
COc1ccc(NC(=O)Nc2cnccn2)cc1	0	-	-	0	0
